Data as given in ChEMBL document CHEMBL1157882, “Novel 2-[(benzylamino)methyl]pyrrolidine-3,4-diol derivatives as alpha-mannosidase inhibitors and with antitumor activities against hematological and solid malignancies” (Bioorg Med Chem, 2010).
Calls of active or inactive are those of the source. The rule behind the calls is not given here.

Columns and labels:
[1] = test system: U-266; assay: Cytotoxicity against human U266 cells after 72 hrs by colorimetric assay; type: functional, cell-based; settings: Homo sapiens, U-266, 72 h; read-out: IC50
Procedure, shortened: (§1)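 Cells grown in McCoy's medium (adherent lines) or RPMI-1640 (U266), each with 10% FBS, L-glutamine and antibiotics, at 37 °C in 5% CO₂. Compound dissolved as a 100 mM DMSO stock, final DMSO ≤0.4%. Cells were exposed for 72 h across a 10^-2 to 400 µM range. Viability was read by CellTiter 96 Aqueous (2–4 h incubation, absorbance 490 nm). Triplicate wells; IC50 from curve fitting.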

[2] = test system: SK-BR-3; assay: Decrease in cyclinE1 mRNA level in human SKBR3 cells at 50 uM after 12 hrs by TLDA; type: functional, cell-based
Procedure, shortened: (§2)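 SKBR3 and MCF7 cells seeded at 2 × 10⁵ per well, treated 12 h with 50 µM compound (DMSO stock); total RNA extracted, cDNA made with random hexamers, gene expression profiled by TaqMan low-density arrays (qPCR, duplicate per gene). Normalised to RPLP0; fold change versus DMSO vehicle-treated cells, calculated as 2^-ΔΔCT.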

[3] = Cytotoxicity in human B-CLL assessed as pre-necrotic cells at 100 uM after 24 hrs by annexin V/propidium iodide staining based flow cytometry (reference value: 1.3 to 3.7%); type: functional
[4] = test system: SK-BR-3; assay: Increase in CDKN1A mRNA level in human SKBR3 cells at 50 uM after 12 hrs by TLDA; type: functional, cell-based; procedure, shortened: as §2
[5] = test system: SK-BR-3; assay: Cell cycle arrest in human SKBR3 cells by accumulation of cells at G1 phase at 200 uM after 48 hrs by propidium iodide-staining based flow cytometry (reference value: 54%); type: functional
[6] = Cytotoxicity in human multiple myeloma cells assessed as viable cells at 100 uM after 24 hrs by annexin V/propidium iodide staining based flow cytometry (reference value: 48.2%); type: functional; settings: Multiple myeloma cell, read-out: Activity
[7] = test system: MCF7; assay: Increase in CDKN1A mRNA level in human MCF7 cells at 50 uM after 12 hrs by TLDA; type: functional, cell-based; procedure, shortened: as §2
[8] = Cytotoxicity in human B-CLL assessed as early apoptotic cells at 200 uM after 24 hrs by annexin V/propidium iodide staining based flow cytometry (reference value: 3.6 to 20.2%); type: functional
[9] = test system: Jurkat; assay: Cytotoxicity against human Jurkat cells after 72 hrs by colorimetric assay; type: functional, cell-based; settings: Homo sapiens, Jurkat, 72 h; read-out: IC50
[10] = Cytotoxicity in human multiple myeloma cells assessed as pre-necrotic cells at 50 uM after 24 hrs by annexin V/propidium iodide staining based flow cytometry (reference value: 42.1%); type: functional, Multiple myeloma cell
[11] = Cytotoxicity in human multiple myeloma cells assessed as pre-necrotic cells at 100 uM after 24 hrs by annexin V/propidium iodide staining based flow cytometry (reference value: 42.1%); type: functional, Multiple myeloma cell
[12] = Cytotoxicity in human multiple myeloma cells assessed as early apoptotic cells at 100 uM after 24 hrs by annexin V/propidium iodide staining based flow cytometry (reference value: 0.1%); type: functional, Multiple myeloma cell
[13] = test system: SK-BR-3; assay: Cytotoxicity against human SKBR3 cells after 72 hrs by colorimetric assay; type: functional, cell-based; settings: Homo sapiens, SK-BR-3, 72 h; read-out: IC50; procedure, shortened: as §1
[14] = test system: Oryza sativa; assay: Inhibition of alpha-glucosidase from rice at 1 mM at pH 4
Procedure, shortened: (§3)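 Glycosidase panel of commercial enzymes assayed at each enzyme's optimal pH with compound at 1 mM; percentage inhibition of enzyme activity calculated.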

[15] = test system: SK-BR-3; assay: Decrease in CDC25 mRNA level in human SKBR3 cells at 50 uM after 12 hrs by TLDA; type: functional, cell-based
Procedure, shortened: (§4)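 SKBR3 or MCF7 cells, 2×10⁵/well, treated with 50 µM for 12 h. Total RNA was column-purified and reverse-transcribed with random hexamers, then assayed on TaqMan low-density arrays. Expression was normalised to RPLP0, with fold change versus DMSO-vehicle cells calculated as 2^-ΔΔCT. Q-PCR run in duplicate per gene.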

[16] = Cytotoxicity in human B-CLL assessed as early apoptotic cells at 100 uM after 24 hrs by annexin V/propidium iodide staining based flow cytometry (reference value: 3.6 to 20.2%); type: functional
[17] = test system: BT-474; assay: Cytotoxicity against human BT474 cells after 72 hrs by colorimetric assay; type: functional, cell-based; settings: Homo sapiens, BT-474, 72 h; read-out: IC50; procedure, shortened: as §1
[18] = test system: SK-BR-3; assay: Cell cycle arrest in human SKBR3 cells by accumulation of cells at G2/M phase at 100 uM after 48 hrs by propidium iodide-staining based flow cytometry (reference value: 16%); type: functional
[19] = test system: A549; assay: Cytotoxicity against human A549 cells after 72 hrs by colorimetric assay; type: functional, cell-based; settings: Homo sapiens, A549, 72 h; read-out: IC50; procedure, shortened: as §1
[20] = test system: SK-BR-3; assay: Cell cycle arrest in human SKBR3 cells by accumulation of cells at G1 phase at 100 uM after 48 hrs by propidium iodide-staining based flow cytometry (reference value: 54%); type: functional
[21] = Cytotoxicity in human multiple myeloma cells assessed as viable cells at 200 uM after 24 hrs by annexin V/propidium iodide staining based flow cytometry (reference value: 48.2%); type: functional; settings: Multiple myeloma cell, read-out: Activity
[22] = test system: MCF7; assay: Decrease in cyclinE1 mRNA level in human MCF7 cells at 50 uM after 12 hrs by TLDA; type: functional, cell-based; procedure, shortened: as §2
[23] = Cytotoxicity in human multiple myeloma cells assessed as viable cells at 50 uM after 24 hrs by annexin V/propidium iodide staining based flow cytometry (reference value: 48.2%); type: functional; settings: Multiple myeloma cell, read-out: Activity
[24] = test system: MDA-MB-231; assay: Cytotoxicity against human MDA-MB-231 cells after 72 hrs by colorimetric assay; type: functional, cell-based; settings: Homo sapiens, MDA-MB-231, 72 h; read-out: IC50; procedure, shortened: as §1
[25] = test system: SK-BR-3; assay: Decrease in hTERT mRNA level in human SKBR3 cells at 50 uM after 12 hrs by TLDA; type: functional, cell-based; procedure, shortened: as §2
[26] = molecular target: Beta-galactosidase (Escherichia coli) (UniProt Q8VNN2); assay: Inhibition of beta-galactosidase from Escherichia coli at 1 mM at pH 7; procedure, shortened: as §3
[27] = Cytotoxicity against human U87 cells after 72 hrs by colorimetric assay; type: functional, cell-based, U-87MG ATCC; settings: Homo sapiens, U-87 MG, 72 h; read-out: IC50; procedure, shortened: as §1
[28] = test system: MCF7; assay: Cytotoxicity against human MCF7 cells after 72 hrs by colorimetric assay; type: functional, cell-based; settings: Homo sapiens, MCF7, 72 h; read-out: IC50; procedure, shortened: as §1
[29] = test system: Helix pomatia; assay: Inhibition of beta-mannosidase from snail at pH 4; set-up: concentration or dose not given beside the values; settings: concentration not given here
[30] = test system: Prunus dulcis; assay: Inhibition of beta-glucosidase from almond at 1 mM at pH 5; procedure, shortened: as §3
[31] = test system: SK-BR-3; assay: Decrease in ID1 mRNA level in human SKBR3 cells at 50 uM after 12 hrs by TLDA; type: functional, cell-based; procedure, shortened: as §2
[32] = test system: MCF7; assay: Decrease in ID1 mRNA level in human MCF7 cells at 50 uM after 12 hrs by TLDA; type: functional, cell-based; procedure, shortened: as §4

Chain of Beta-galactosidase (Escherichia coli) (Q8VNN2 whole entry, looked up): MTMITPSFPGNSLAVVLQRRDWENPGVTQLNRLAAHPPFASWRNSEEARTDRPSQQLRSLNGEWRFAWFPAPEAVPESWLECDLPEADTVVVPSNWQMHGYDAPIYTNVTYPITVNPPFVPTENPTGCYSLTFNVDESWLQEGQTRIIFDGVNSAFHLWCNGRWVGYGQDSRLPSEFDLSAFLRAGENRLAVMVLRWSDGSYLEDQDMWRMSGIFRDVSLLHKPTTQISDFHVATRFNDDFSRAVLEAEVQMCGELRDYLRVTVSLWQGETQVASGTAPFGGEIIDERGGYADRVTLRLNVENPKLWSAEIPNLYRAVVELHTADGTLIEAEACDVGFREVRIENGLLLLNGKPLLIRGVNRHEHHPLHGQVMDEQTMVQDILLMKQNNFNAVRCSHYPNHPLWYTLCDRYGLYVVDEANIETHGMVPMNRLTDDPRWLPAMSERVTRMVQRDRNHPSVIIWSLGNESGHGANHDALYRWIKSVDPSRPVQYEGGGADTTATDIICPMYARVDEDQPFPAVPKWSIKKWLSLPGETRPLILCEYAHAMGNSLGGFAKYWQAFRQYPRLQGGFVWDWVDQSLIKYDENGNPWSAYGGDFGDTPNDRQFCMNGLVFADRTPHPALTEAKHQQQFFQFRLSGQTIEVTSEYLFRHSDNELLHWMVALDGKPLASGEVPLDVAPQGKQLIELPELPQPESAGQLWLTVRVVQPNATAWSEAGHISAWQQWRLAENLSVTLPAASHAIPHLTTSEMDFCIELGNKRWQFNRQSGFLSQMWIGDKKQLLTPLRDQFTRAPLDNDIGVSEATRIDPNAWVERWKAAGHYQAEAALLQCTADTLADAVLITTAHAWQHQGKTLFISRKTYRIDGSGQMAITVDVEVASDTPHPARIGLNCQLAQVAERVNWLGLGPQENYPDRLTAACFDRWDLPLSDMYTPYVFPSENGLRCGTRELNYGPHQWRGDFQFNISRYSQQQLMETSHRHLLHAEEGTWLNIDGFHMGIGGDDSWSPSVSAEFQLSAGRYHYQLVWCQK

For `OC[C@H](NC[C@H]1NC[C@H](O)[C@@H]1O)c1ccc(-c2ccc(C(F)(F)F)cc2)cc1`, the IC50 [1] was 50 µM, the Activity [2] was “Active” and the Activity [3] was 0.8%. For the same molecule, the Activity [4] was “Active”, the Activity [5] was 42% and the viability at 100 µM [6] was 27.6%. The Activity [7] was “Active”, the Activity [8] was 1% and the IC50 [9] was 75 µM. The Activity [10] was 17%, the Activity [11] was 17% and the Activity [12] was 2.6%. The IC50 [13] was 48 µM, the inhibition [14] was < 10% and the Activity [15] was “Active”. For the same molecule, the Activity [16] was 2.7%, the IC50 [17] was 93 µM and the Activity [18] was 43%. The IC50 [19] was 152 µM, the Activity [20] was 48% and the viability at 200 µM [21] was 3%. The Activity [22] was “Active”, the viability at 50 µM [23] was 42.8% and the IC50 [24] was 66 µM. For the same molecule, the Activity [25] was “Active”, the inhibition [26] was < 10% and the IC50 [27] was 80 µM. For the same molecule, the IC50 [28] was 77 µM, the inhibition [29] was < 10% and the inhibition [30] was 50%. The Activity [31] was “Active” and the Activity [32] was “Active”.
